Data: ChEMBL document CHEMBL4390639, “Design, Synthesis, and Biological Evaluation of Novel Allosteric Protein Disulfide Isomerase Inhibitors” (J Med Chem, 2019)
Each block holds one compound with its values, some of them ahead of it. Calls of active or inactive are those of the source. No cut-off for these calls is given here.

Key:
[1] = Cytotoxicity against human NU04 cells assessed as inhibition of cell growth measured after 72 hrs by MTT assay; assay type: functional, cell-based; conditions: Homo sapiens, 72 h; read-out: IC50
Method in brief: (§1)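 A172 and NU04 cells were seeded at 4000 cells/well and U87MG at 5000 cells/well, incubated overnight at 37 °C, 5% CO2, then exposed to compound or vehicle for 72 h. MTT (3 mg/mL) was added for 4 h, formazan was dissolved in DMSO, and absorbance was read at 570 nm. IC50 came from nonlinear regression; mean ± SD of at least three experiments.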

[2] = target: Protein disulfide-isomerase (Homo sapiens, UniProt P07237); test: Inhibition of recombinant human N-terminal His-tagged PDI expressed in Escherichia coli BL21 (DE3) pLysS assessed as reduction in enzyme-mediated bovine insulin aggregation
Chain of Protein disulfide-isomerase (P07237 whole entry): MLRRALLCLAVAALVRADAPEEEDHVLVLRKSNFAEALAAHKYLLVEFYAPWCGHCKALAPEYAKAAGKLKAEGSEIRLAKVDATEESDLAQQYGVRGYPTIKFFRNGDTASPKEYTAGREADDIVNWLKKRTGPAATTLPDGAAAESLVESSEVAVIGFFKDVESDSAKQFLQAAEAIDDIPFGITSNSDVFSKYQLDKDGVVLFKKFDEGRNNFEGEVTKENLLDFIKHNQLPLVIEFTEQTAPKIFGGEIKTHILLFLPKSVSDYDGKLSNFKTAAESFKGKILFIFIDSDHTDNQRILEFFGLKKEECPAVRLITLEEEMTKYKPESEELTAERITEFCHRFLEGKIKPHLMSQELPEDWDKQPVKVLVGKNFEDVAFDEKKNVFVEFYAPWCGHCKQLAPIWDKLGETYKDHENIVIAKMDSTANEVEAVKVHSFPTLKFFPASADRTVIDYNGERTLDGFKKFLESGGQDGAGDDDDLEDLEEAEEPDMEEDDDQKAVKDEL

[3] = tested on: A 172; test: Cytotoxicity against human A172 cells assessed as inhibition of cell growth measured after 72 hrs by MTT assay; assay type: functional, cell-based; conditions: Homo sapiens, A 172, 72 h; read-out: IC50; method in brief: as §1
[4] = tested on: U-87 MG; test: Cytotoxicity against human U87MG cells assessed as inhibition of cell growth measured after 72 hrs by MTT assay; assay type: functional, cell-based, U-87MG ATCC; conditions: Homo sapiens, U-87 MG, 72 h; read-out: IC50; method in brief: as §1
[5] = tested on: U-87 MG; test: Cytotoxicity against human U87MG cells assessed as inhibition of cell proliferation at <IC50 measured after 72 hrs by MTT assay relative to control; assay type: functional, U-87MG ATCC
[6] = tested on: U-87 MG; test: Inhibition of colony formation in human U87MG cells assessed as combination index at 1 to 30 uM measured after 24 hrs in presence of arsenic trioxide by crystal violet staining based assay; assay type: functional, U-87MG ATCC
[7] = tested on: Protein disulfide-isomerase (Homo sapiens), P07237 [H256A]; test: Binding affinity to recombinant human N-terminal His-tagged PDI H256A mutant expressed in Escherichia coli BL21 (DE3) pLysS assessed as change in melting temperature at 100 uM by ROX dye based thermal shift assay
Chain of Protein disulfide-isomerase (Homo sapiens), P07237 [H256A] (P07237 whole entry H256A): as the sequence (P07237 whole entry) above, with H256A counted along it
Method in brief: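 Purified wild-type, C53S/C397S or H256A PDI at 0.5 mg/mL in 50 mM Tris, pH 7.0, with or without 100 μM compound, was mixed with ROX dye in a 20 µL well. DMSO (5% in buffer) was the control. Samples were heated 25–99 °C at 1 °C/min, and the Boltzmann melting temperature shift versus DMSO was reported. Mean ± SD of three experiments.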

[8] = target: Eukaryotic translation initiation factor 2 subunit 1 (Homo sapiens) (UniProt P05198); test: Induction of EIF2alpha phosphorylation in human A172 cells at 10 ug/ml measured after 2 hrs by Western blot analysis; assay type: cell-based
Chain of Eukaryotic translation initiation factor 2 subunit 1 (Homo sapiens) (P05198 whole entry): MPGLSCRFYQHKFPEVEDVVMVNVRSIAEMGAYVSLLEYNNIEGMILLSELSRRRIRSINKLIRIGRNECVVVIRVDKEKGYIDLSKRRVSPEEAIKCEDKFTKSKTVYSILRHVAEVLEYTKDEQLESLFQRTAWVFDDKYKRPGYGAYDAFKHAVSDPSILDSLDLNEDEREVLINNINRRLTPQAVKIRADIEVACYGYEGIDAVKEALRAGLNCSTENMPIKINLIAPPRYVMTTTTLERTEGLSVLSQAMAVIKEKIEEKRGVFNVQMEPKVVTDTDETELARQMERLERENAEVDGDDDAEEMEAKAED

[9] = target: Eukaryotic translation initiation factor 2 subunit 1 (Homo sapiens) (UniProt P05198); test: Induction of EIF2alpha phosphorylation in human U87MG cells at 10 ug/ml measured after 2 hrs by Western blot analysis; assay type: cell-based
Method in brief: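 U87MG cells (0.5 x 10^6 per well) exposed to tunicamycin at 10 µg/mL for 2 h. Cells lysed by sonication in Tris/NaCl/Triton X-100/SDS buffer, pH 7.4, and cleared at 13,500×g, 4 °C. Protein was measured by BCA, and 30 µg was run on 10% acrylamide gels and transferred to PVDF. Antibody signal was read by fluorescence imaging.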

Compound: N#Cc1cccc(/C=C/C(=O)c2ccc(S(N)(=O)=O)cc2)c1
- IC50 [2]: 6.64 µM
- CI [6]: <1

Compound: C[C@]12CC[C@@H]3c4ccc(O)cc4CC[C@H]3[C@@H]1CC[C@@H]2O
- Activity [7]: inactive

Compound: CCCCCCCCCCCCC/C=C/C(=O)N[C@H]1[C@H](O[C@H]2O[C@H](CO)[C@@H](O)[C@H](O)[C@H]2NC(C)=O)O[C@H](C[C@@H](O)[C@H]2O[C@@H](n3ccc(=O)[nH]c3=O)[C@H](O)[C@@H]2O)[C@H](O)[C@@H]1O
- Activity [8]: Active
- Activity [9]: Active

Now from value to compound, other results behind:

- IC50 [2]: 1.23 µM
Compound: CCN(CC)S(=O)(=O)c1ccc(C(=O)/C=C/c2cccc(C#N)c2)cc1
- IC50 [1]: 19.9 µM
- IC50 [3]: 26.4 µM
- IC50 [4]: 17.7 µM
- inhibition (INH) [5]: >50%
- CI [6]: <1

- IC50 [2]: 6.23 µM
Compound: CN(C)S(=O)(=O)c1ccc(C(=O)/C=C/c2cccc(C#N)c2)cc1
- CI [6]: <1
